Measured values taken from ChEMBL document CHEMBL1139629 (Bioorg Med Chem Lett, 2005).

Key:
Rattus norvegicus = organism: Rattus norvegicus; assay: Inhibition concentration against ADP-induced platelet aggregation using rat platelet rich plasma; type: functional
How it was run: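 Aggregation was induced with ADP in rat platelet-rich plasma, and IC50 was taken from inhibition of aggregation. Values are the mean of two or three experiments.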

Cell line = assay: Inhibition concentration against ADP-induced platelet aggregation using human platelet rich plasma; type: functional, cell-based
How it was run: (§1)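 Functional IP agonism was measured as inhibition of ADP-induced aggregation in platelet-rich plasma from human, rat, dog or monkey. IC50 was taken from the inhibition of aggregation.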

Prostacyclin receptor = Prostacyclin receptor (Homo sapiens, UniProt P43119); assay: Displacement of [3H]iloprost from human Prostanoid IP receptor
How it was run: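 Competitive radioligand binding using cloned human IP receptor, measuring displacement of [3H]-iloprost.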

[1] = target: T1, Prostaglandin E2 receptor EP3 subtype (Homo sapiens, UniProt P43115); assay: Displacement of [3H]PGE-2 from human Prostanoid EP3 receptor
T1 sequence (P43115 whole entry): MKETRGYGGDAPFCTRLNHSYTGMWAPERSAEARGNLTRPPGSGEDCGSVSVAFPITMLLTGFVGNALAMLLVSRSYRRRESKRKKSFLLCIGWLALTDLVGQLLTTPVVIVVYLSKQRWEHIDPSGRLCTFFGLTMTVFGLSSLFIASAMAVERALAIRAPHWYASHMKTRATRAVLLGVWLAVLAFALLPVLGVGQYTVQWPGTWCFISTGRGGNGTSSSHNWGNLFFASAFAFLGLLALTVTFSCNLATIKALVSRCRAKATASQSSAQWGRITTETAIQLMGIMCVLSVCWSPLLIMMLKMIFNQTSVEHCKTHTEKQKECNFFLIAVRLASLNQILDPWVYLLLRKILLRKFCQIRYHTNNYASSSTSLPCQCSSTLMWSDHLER

[2] = target: T2, Prostaglandin E2 receptor EP1 subtype (Homo sapiens, UniProt P34995); assay: Displacement of [3H]PGE-2 from human Prostanoid EP1 receptor
T2 sequence (P34995 whole entry): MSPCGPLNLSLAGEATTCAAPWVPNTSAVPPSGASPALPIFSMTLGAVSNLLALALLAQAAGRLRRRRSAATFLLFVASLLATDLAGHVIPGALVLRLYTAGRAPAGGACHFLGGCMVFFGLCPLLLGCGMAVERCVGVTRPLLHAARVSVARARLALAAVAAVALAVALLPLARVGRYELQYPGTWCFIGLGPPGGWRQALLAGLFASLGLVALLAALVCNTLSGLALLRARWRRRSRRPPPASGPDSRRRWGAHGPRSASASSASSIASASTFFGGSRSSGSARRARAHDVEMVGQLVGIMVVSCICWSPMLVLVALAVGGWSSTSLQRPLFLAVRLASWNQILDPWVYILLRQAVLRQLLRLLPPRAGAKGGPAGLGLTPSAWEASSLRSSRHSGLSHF

[3] = target: Prostaglandin E2 receptor EP2 subtype (Homo sapiens, UniProt P43116); assay: Displacement of [3H]-PGE-2 from human Prostanoid EP2 receptor
[4] = target: Prostaglandin E2 receptor EP4 subtype (Homo sapiens, UniProt P35408); assay: Displacement of [3H]PGE-2 from human Prostanoid EP4 receptor
[5] = target: Prostaglandin F2-alpha receptor (Homo sapiens, UniProt P43088); assay: Displacement of [3H]PGF-2 from human Prostanoid FP receptor
Thromboxane A2 receptor = target: T3, Thromboxane A2 receptor (Homo sapiens, UniProt P21731); assay: Displacement of [3H]SQ-29,548 from human Prostanoid TP receptor
T3 sequence (P21731 whole entry): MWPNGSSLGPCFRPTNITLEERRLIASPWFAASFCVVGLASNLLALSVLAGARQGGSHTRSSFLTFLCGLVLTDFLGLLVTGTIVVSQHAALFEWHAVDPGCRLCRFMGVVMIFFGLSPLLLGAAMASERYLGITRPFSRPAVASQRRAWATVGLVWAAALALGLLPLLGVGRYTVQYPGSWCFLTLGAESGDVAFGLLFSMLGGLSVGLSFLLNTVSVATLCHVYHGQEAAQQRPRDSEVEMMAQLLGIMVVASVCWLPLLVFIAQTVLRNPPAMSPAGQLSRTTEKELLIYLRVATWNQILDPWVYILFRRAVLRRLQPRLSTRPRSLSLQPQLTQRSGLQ

[6] = target: T4, Prostaglandin D2 receptor (Homo sapiens, UniProt Q13258); assay: Displacement of [3H]PGD-2 from human Prostanoid DP receptor
T4 sequence (Q13258 whole entry): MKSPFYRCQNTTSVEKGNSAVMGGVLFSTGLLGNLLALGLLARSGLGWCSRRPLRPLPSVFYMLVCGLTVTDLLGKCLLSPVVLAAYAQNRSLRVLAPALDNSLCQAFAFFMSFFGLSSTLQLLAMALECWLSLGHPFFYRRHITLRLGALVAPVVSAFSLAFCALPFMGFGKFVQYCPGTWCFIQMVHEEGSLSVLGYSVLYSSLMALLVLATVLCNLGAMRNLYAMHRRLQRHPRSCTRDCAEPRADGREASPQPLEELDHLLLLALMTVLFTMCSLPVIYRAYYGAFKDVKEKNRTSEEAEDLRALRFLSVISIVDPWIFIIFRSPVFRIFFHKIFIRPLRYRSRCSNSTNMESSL

[7] = Total clearance in rat after intravenous administration at 10 mg/kg dose; type: ADME, organism-based; parameters: dose 10 mg/kg, route intravenous; settings: in vivo, read-out: CLtot
[8] = Maximum concentration in rat after oral administration at 10 mg/kg dose; type: ADME, organism-based; parameters: dose 10 mg/kg, route oral; settings: in vivo
Canis familiaris = organism: Canis familiaris; assay: Inhibition concentration against ADP-induced platelet aggregation using dog platelet rich plasma; type: functional; settings: Canis lupus familiaris; how it was run: as §1
[9] = Total clearance in dog after intravenous administration at 0.32 mg/kg dose; type: ADME, organism-based, Canis lupus familiaris; parameters: dose 0.32 mg/kg, route intravenous; settings: in vivo, read-out: CLtot
dog (Canis familiaris) = assay: Area under curve in dog after oral administdogion at 0.32 mg/kg dose; settings: in vivo
Monkey = assay: Inhibition concentration against ADP-induced platelet aggregation using monkey platelet rich plasma; type: functional; settings: Cercopithecidae; how it was run: as §1
[10] = Area under curve in rat after oral administration at 10 mg/kg dose; type: ADME, organism-based; parameters: dose 10 mg/kg, route oral; settings: in vivo
[11] = Bioavailability in rat after […] administration at 10 mg/kg dose; type: ADME, organism-based; settings: in vivo, read-out: Ba
[12] = Half life in rat after intravenous administration at 10 mg/kg dose; type: ADME, organism-based; parameters: dose 10 mg/kg, route intravenous; settings: in vivo

Prostacyclin receptor, sequence (P43119 whole entry): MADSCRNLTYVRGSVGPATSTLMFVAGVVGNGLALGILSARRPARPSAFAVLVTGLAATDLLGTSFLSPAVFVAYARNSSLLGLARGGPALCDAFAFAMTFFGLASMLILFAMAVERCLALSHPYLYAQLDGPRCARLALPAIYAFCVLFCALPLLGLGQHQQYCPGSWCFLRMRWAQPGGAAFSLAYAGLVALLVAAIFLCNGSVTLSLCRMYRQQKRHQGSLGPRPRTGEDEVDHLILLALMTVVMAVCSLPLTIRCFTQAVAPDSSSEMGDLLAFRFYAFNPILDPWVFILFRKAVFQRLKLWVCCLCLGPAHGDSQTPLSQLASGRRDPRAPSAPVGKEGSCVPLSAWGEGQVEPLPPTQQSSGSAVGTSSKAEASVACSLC
Prostaglandin F2-alpha receptor, sequence (P43088 whole entry): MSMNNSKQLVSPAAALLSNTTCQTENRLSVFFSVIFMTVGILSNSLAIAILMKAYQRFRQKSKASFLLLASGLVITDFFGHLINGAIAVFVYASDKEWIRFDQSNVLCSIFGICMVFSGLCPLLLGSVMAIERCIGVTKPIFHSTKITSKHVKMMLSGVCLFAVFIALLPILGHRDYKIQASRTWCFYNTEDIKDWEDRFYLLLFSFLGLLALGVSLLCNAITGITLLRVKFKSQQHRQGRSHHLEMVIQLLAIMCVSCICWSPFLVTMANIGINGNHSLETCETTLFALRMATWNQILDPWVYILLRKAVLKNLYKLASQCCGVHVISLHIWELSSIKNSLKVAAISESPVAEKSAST
Prostaglandin E2 receptor EP2 subtype, sequence (P43116 whole entry): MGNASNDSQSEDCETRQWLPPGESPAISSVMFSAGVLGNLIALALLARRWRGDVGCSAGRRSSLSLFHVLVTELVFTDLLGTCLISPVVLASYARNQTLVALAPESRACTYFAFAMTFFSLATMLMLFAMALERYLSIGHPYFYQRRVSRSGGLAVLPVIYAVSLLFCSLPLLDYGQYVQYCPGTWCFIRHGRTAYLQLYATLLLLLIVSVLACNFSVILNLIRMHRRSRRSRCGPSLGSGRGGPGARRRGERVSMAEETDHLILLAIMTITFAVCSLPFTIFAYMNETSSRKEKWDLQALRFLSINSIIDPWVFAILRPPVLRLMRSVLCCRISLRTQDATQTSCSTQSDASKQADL
Prostaglandin E2 receptor EP4 subtype, sequence (P35408 whole entry): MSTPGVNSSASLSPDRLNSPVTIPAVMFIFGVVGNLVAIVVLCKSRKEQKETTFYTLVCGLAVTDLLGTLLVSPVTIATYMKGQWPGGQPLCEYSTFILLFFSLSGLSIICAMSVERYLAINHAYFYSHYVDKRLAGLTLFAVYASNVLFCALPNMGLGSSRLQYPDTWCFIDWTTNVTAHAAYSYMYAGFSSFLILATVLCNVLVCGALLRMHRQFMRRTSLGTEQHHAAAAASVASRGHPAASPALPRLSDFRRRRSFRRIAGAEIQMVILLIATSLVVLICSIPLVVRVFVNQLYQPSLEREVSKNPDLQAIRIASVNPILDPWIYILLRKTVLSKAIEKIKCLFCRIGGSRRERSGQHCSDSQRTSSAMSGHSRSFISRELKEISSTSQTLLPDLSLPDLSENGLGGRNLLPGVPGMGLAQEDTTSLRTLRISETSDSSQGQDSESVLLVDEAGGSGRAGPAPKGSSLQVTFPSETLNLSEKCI

Compound	IC50 (Rattus norvegicus) [nM]	IC50 (Cell line) [nM]	Ki (Prostacyclin receptor) [nM]	Ki [1] [nM]	Ki [2] [nM]	Ki [3] [nM]	Ki [4] [nM]	further results
O=C(O)COc1cccc2c1CC[C@@](O)(COC(=O)N(c1ccccc1)c1ccccc1)C2	> 10000	270	–	–	–	–	–	–
O=C(O)COc1cccc2c1CC[C@](O)(COC(=O)N(c1ccccc1)c1ccccc1)C2O (single isomer, unassigned)	7400	5.8	110	> 10000	> 1000	> 1000	> 10000	–
O=C(O)COc1cccc2c1CCC[C@H]2N1CCC[C@@H]1c1nc(-c2ccccc2)c(-c2ccccc2)o1	–	–	12	> 10000	> 1000	> 1000	> 10000	Ki [5]: > 1000 nM; Ki (Thromboxane A2 receptor): > 1000 nM; Ki [6]: > 1000 nM
O=C(O)COc1cccc2c1CC[C@](O)(COC(=O)N(c1ccccc1)c1ccccc1)[C@H]2O	> 10000	1300	–	–	–	–	–	–
CC#CCC(C)[C@H](O)/C=C/[C@@H]1[C@H]2C/C(=C/CCCC(=O)O)C[C@H]2C[C@H]1O (stereo not given in full) [ILOPROST]	–	2.5	–	–	–	–	–	–
O=C(O)COc1cccc2c1CC[C@H](COC(=O)N(c1ccccc1)c1ccccc1)[C@H]2O	> 10000	3200	–	–	–	–	–	–
O=C(O)COc1cccc2c1CCC(COC(=O)N(c1ccccc1)c1ccccc1)=C2	> 10000	91	–	–	–	–	–	–
O=C(O)COc1cccc2c1CC[C@](O)(COC(=O)N(c1ccccc1)c1ccccc1)C2	1400	18	8.9	8200	9600	> 10000	> 10000	clearance [7]: 38 mL/min/kg; Ki [5]: > 10000 nM; Cmax [8]: 342 ng/mL; IC50 (Canis familiaris): 480 nM; clearance [9]: 2.31 mL/min/kg; Ki (Thromboxane A2 receptor): > 10000 nM; AUC (dog (Canis familiaris)): 2200 ng·h/mL; Ki [6]: 2300 nM; IC50 (Monkey): 13 nM; AUC [10]: 1590 ng·h/mL; bioavailability [11]: 38%; half-life [12]: 1.81 h
O=C(O)COc1cccc(C[C@@H]2CCCC=C2c2nc(-c3ccccc3)c(-c3ccccc3)o2)c1	–	–	–	6800	> 1000	> 1000	–	Ki [5]: > 1000 nM; Ki (Thromboxane A2 receptor): > 1000 nM; Ki [6]: > 1000 nM
CCC/C(CC1CCc2c(cccc2OCC(=O)O)C1)=N\OC(c1ccccc1)c1ccccc1 (stereo not given) [AP-227]	5600	150	–	–	–	–	–	–
O=C(O)COc1cccc2c1CCC(COC(=O)N(c1ccccc1)c1ccccc1)C2 (stereo not given)	> 10000	53	140	1900	> 1000	> 1000	> 10000	–
O=C(O)COc1cccc2c1CC[C@H](COC(=O)N(c1ccccc1)c1ccccc1)C2O (single isomer, unassigned)	> 10000	170	–	–	–	–	–	–
